Source: PMC3397176 (Journal of Medicinal Chemistry, 2012)
Several values for one entry are separate records, joined by “and”; a condition that tells them apart may be missing. Equal entries are not always repeated.

What was measured:
Bcl-xL = Bcl-xL (Homo sapiens, UniProt Q07817); experiment: FP-based competitive binding assay, Bcl-xL; conditions: Bcl-2 and Bcl-xL
Aqueous solubility = format: physicochemical
Bcl-2 = Bcl-2 (Homo sapiens, UniProt P10415); experiment: FP-based competitive binding assay, Bcl-2
[1] = tested on: H146 small-cell lung cancer cell line; experiment: Cell growth assay; format: cell-based, Human; conditions: H146 and H1417
H146 cancer cell line = experiment: Cell death assay; format: cell-based, Human; conditions: H146, 24 h, trypan blue
Method in brief: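 Human small cell lung cancer H146 cells from ATCC, grown in RPMI-1640 with 10% FBS, exposed to test compound for 24 h. Cells then collected and stained with trypan blue. Blue-stained or morphologically unhealthy cells were scored as dead, with at least 100 cells counted per sample.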

[2] = tested on: cleavage of PARP and caspase-3 in the H146 cell line; experiment: Western blotting of PARP and caspase-3 cleavage, H146; format: cell-based, Human; conditions: H146, 24 h, as low as
Method in brief: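 H146 cells (RPMI-1640, 10% FBS) treated with test compound for 24 h, then lysed on ice for 20 min in RIPA buffer (PBS, 1% NP40, 0.5% Na-deoxycholate, 0.1% SDS) with […] and protease inhibitors. Cleared lysates were protein-quantified, run on 4–20% SDS-PAGE and transferred to PVDF. Blots were blocked in 5% milk and probed with rabbit anti-PARP, anti-caspase-3 and anti-GAPDH, then HRP secondary and chemiluminescence.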

Chain of Bcl-2 (P10415 whole entry): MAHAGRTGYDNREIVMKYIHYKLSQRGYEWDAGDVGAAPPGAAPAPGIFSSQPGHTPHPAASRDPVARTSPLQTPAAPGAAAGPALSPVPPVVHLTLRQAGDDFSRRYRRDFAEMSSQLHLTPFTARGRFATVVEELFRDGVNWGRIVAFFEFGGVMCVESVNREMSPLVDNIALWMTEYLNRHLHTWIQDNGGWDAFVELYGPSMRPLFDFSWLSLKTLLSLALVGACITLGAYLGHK
Chain of Bcl-xL (Q07817 whole entry): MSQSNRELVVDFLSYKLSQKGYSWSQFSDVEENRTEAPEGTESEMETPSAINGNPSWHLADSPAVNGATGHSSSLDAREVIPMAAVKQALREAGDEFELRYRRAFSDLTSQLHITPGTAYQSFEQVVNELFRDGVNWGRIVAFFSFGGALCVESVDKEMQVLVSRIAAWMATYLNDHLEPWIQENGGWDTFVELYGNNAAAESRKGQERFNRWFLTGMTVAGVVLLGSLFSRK

## CN(C)CCC(CSc1ccccc1)Nc1ccc(S(=O)(=O)NC(=O)c2ccc(N3CCN(c4cccc(-c5c(-c6ccc(Cl)cc6)cn(CC[C@H](O)CO)c5C(=O)NCCCN5CCN(C)CC5)c4)CC3)cc2)cc1[N+](=O)[O-] (stereo in doubt) [Compound 6, 4-(4-Chlorophenyl)-1-((S)-3,4-dihydroxybutyl)-3-(3-(4-(4-(((4-(((S)-4-(dimethylamino)-1-(phenylthio)butan-2-yl)amino)-3-nitrophenyl)sulfonyl)carbamoyl)phenyl)piperazin-1-yl)phenyl)-N-(3-(4-methylpiperazin-1-yl)propyl)-1H-pyrrole-2-carboxamide]
Bcl-xL
  times more potent than either 4 or 5 in binding: > 10,000

## CN1CCN(CCCNC(=O)c2c(-c3ccccc3)c(-c3ccc(Cl)cc3)cn2CC[C@H](O)CO)CC1 [Compound 4, (S)-4-(4-chlorophenyl)-1-(3,4-dihydroxybutyl)-N-(3-(4-methylpiperazin-1-yl)propyl)-3-phenyl-1H-pyrrole-2-carboxamide]
Aqueous solubility
  aqueous solubility: excellent aqueous solubility

## CN(C)CC[C@H](CSc1ccccc1)Nc1ccc(S(=O)(=O)Nc2ccc(NCCNc3cccc(-c4c(-c5ccc(Cl)cc5)cn(CC[C@H](O)CO)c4C(=O)NCCCN4CCN(C)CC4)c3)cc2)cc1[N+](=O)[O-] [Compound 11, 4-(4-Chlorophenyl)-1-((S)-3,4-dihydroxybutyl)-3-(3-((2-((4-(4-(((R)-4-(dimethylamino)-1-(phenylthio)butan-2-yl)amino)-3-nitrophenylsulfonamido)phenyl)amino)ethyl)amino)phenyl)-N-(3-(4-methylpiperazin-1-yl)propyl)-1H-pyrrole-2-carboxamide]
Bcl-2; Bcl-2/Bcl-xL, protein not specified
  times less potent than 7 in binding: at least 10

## CN(C)CC[C@H](CSc1ccccc1)Nc1ccc(S(=O)(=O)Nc2ccc(N3CCN(c4ccc(-c5c(-c6ccc(Cl)cc6)cn(CC[C@H](O)CO)c5C(=O)NCCCN5CCN(C)CC5)cc4)CC3)cc2)cc1[N+](=O)[O-] [Compound 12, 4-(4-Chlorophenyl)-1-((S)-3,4-dihydroxybutyl)-3-(4-(4-(4-(4-(((R)-4-(dimethylamino)-1-(phenylthio)butan-2-yl)amino)-3-nitrophenylsulfonamido)phenyl)piperazin-1-yl)phenyl)-N-(3-(4-methylpiperazin-1-yl)propyl)-1H-pyrrole-2-carboxamide]
Bcl-2
  times less potent than 7 in binding to Bcl-2: > 10

## CN(C)CC[C@H](CSc1ccccc1)Nc1ccc(S(=O)(=O)Nc2ccc(N3CCN(Cc4ccccc4-c4ccc(Cl)cc4)CC3)cc2)cc1[N+](=O)[O-] [Compound 13, (R)-N-(4-(4-((4'-Chloro-[1,1'-biphenyl]-2-yl)methyl)piperazin-1-yl)phenyl)-4-((4-(dimethylamino)-1-(phenylthio)butan-2-yl)amino)-3-nitrobenzenesulfonamide]
Bcl-2; Bcl-2 and Bcl-xL
  affinity times weaker than that of 1: > 10

## CN(C)CC[C@H](CSc1ccccc1)Nc1ccc(S(=O)(=O)Nc2ccc(N3CCN(c4cccc(-c5c(-c6ccc(Cl)cc6)cn(C)c5C(=O)NCCCN5CCN(C)CC5)c4)CC3)cc2)cc1[N+](=O)[O-] [Compound 16, (R)-4-(4-Chlorophenyl)-3-(3-(4-(4-(4-((4-(dimethylamino)-1-(phenylthio)butan-2-yl)amino)-3-nitrophenylsulfonamido)phenyl)piperazin-1-yl)phenyl)-1-methyl-N-(3-(4-methylpiperazin-1-yl)propyl)-1H-pyrrole-2-carboxamide]
[1]
  times more potent than 7 in cell growth inhibition: 3–5

## CCOC(=O)c1c(-c2cccc(N3CCN(c4ccc(NS(=O)(=O)c5ccc(N[C@H](CCN(C)C)CSc6ccccc6)c([N+](=O)[O-])c5)cc4)CC3)c2)c(-c2ccc(Cl)cc2)cn1C [Compound 19, (R)-Ethyl 4-(4-chlorophenyl)-3-(3-(4-(4-(4-((4-(dimethylamino)-1-(phenylthio)butan-2-yl)-amino)-3-nitrophenylsulfonamido)phenyl)piperazin-1-yl)phenyl)-1-methyl-1H-pyrrole-2-carboxylate]
Bcl-2
  times less potent than 17 in binding to Bcl-2: 10
[1]
  times less potent than 17 in cell growth inhibition: 10

## CN(C)CC[C@H](CSc1ccccc1)Nc1ccc(S(=O)(=O)Nc2ccc(N3CCN(c4cccc(-c5c(-c6ccc(Cl)cc6)cn(C)c5C(=O)O)c4)CC3)cc2)cc1[N+](=O)[O-] [Compound 20, (R)-4-(4-Chlorophenyl)-3-(3-(4-(4-(4-((4-(dimethylamino)-1-(phenylthio)butan-2-yl)amino)-3-nitrophenylsulfonamido)phenyl)piperazin-1-yl)phenyl)-1-methyl-1H-pyrrole-2-carboxylic acid]
H146 cancer cell line
  cell death induction: effectively induce cell death in a dose-dependent manner

## CCc1c(-c2ccc(Cl)cc2)c(-c2cccc(N3CCN(c4ccc(NS(=O)(=O)c5ccc(N[C@H](CCN(C)C)CSc6ccccc6)c([N+](=O)[O-])c5)cc4)CC3)c2)c(C(=O)O)n1C [Compound 21, (R)-4-(4-Chlorophenyl)-3-(3-(4-(4-(4-((4-(dimethylamino)-1-(phenylthio)butan-2-yl)amino)-3-nitrophenylsulfonamido)phenyl)piperazin-1-yl)phenyl)-5-ethyl-1-methyl-1H-pyrrole-2-carboxylic acid]
H146 cancer cell line
  cell death induction: effectively induce cell death in a dose-dependent manner
  concentration inducing substantial/robust cell death: 30 to 100 nM and 30 nM
[2]
  concentration inducing cleavage of PARP and caspase-3: 100 nM
